Measurements reported in ChEMBL document CHEMBL1687893 (Eur J Med Chem, 2011).

Assays:
Mus musculus [1] = experiment: Antiinflammatory activity against xylene-induced ear edema in Kunming mouse assessed as reduction in ear swelling weight at 100 mg, ip administered 2 hrs post challenge measured after 30 mins; assay type: functional
In short: (§1)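 Male Kunming mice (~20 g), fasted 12 h, groups of 6. Compound given i.p.; 30 min later 0.015 mL xylene applied to front and back surfaces of right ear, left ear as control. Killed 2 h after xylene; 7 mm circular ear sections weighed and measured. Swelling taken as weight and thickness over untreated left ear. Mean ± S, one-way ANOVA.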

Mus musculus [2] = experiment: Antiinflammatory activity against xylene-induced ear edema in Kunming mouse assessed as reduction in ear swelling thickness at 100 mg, ip administered 2 hrs post challenge measured after 30 mins; assay type: functional; in short: as §1
MCF7 [3] = experiment: Cytotoxicity against human MCF7 cells assessed as growth inhibition after 72 hrs; conditions: MCF7, 72 h
MDA-MB-231 = experiment: Cytotoxicity against human MDA-MB-231 cells assessed as growth inhibition after 72 hrs; conditions: MDA-MB-231, 72 h
MCF7 [4] = experiment: Antiproliferative activity against human MCF-7 cells at 0.63 uM to 10 uM after 20 to 140 hrs; assay type: functional, cell-based; conditions: TDE = time-dependent effect
In short: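 MCF-7 cells in DMEM with 5% FBS, seeded at 7500 cells/mL and grown 3 days before compound addition. Exposed to a range of concentrations for up to 144 h. Biomass measured by glutaraldehyde fixation, crystal violet staining, ethanol extraction and absorbance at 590 nm. Expressed as corrected T/C % = (T−C0)/(C−C0)·100.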

[5] = target: Prostaglandin G/H synthase 2 (Homo sapiens) (UniProt P35354); experiment: Inhibition of human COX-2 at 10 uM by ELISA relative to licofelone
[6] = target: Prostaglandin G/H synthase 1 (Ovis aries) (UniProt P05979); experiment: Inhibition of ovine COX-1 at 10 uM by ELISA relative to licofelone
Mus musculus [7] = experiment: Antiinflammatory activity against xylene-induced ear edema in Kunming mouse assessed as reduction in ear swelling weight at 25 mg, […]; assay type: functional
Mus musculus [8] = experiment: Antiinflammatory activity against xylene-induced ear edema in Kunming mouse assessed as reduction in ear swelling weight at 200 mg, […]; assay type: functional
Mus musculus [9] = experiment: Antiinflammatory activity against xylene-induced ear edema in Kunming mouse assessed as reduction in ear swelling thickness at 25 mg, ip administered 2 hrs post challenge measured after 30 mins; assay type: functional; in short: as §1
Mus musculus [10] = experiment: Antiinflammatory activity against xylene-induced ear edema in ip dosed Kunming mouse assessed as reduction in ear swelling administered 2 hrs post challenge measured after 30 mins; assay type: functional, organism-based; in short: as §1
Mus musculus [11] = experiment: Antiinflammatory activity against xylene-induced ear edema in Kunming mouse assessed as reduction in ear swelling thickness at 200 mg, ip administered 2 hrs post challenge measured after 30 mins; assay type: functional; in short: as §1

SMILES | inhibition (INH) (Mus musculus [1]) | inhibition (INH) (Mus musculus [2]) | IC50 (MCF7 [3]) | IC50 (MDA-MB-231) | Activity (MCF7 [4]) | inhibition [5] | inhibition [6] | inhibition (INH) (Mus musculus [7]) | inhibition (INH) (Mus musculus [8]) | inhibition (INH) (Mus musculus [9]) | inhibition (Mus musculus [10]) | inhibition (INH) (Mus musculus [11])
CC1(C)Cc2c(-c3ccccc3)c(-c3ccc(Cl)cc3)c(C(=O)COC(=O)c3ccccc3Cl)n2C1 | 12.3% | 20.3% | 5.2 µM | 31.8 µM |  |  |  |  |  |  |  | 
CC(=O)c1c(-c2ccc(Cl)cc2)c(-c2ccccc2)c2n1CC(C)(C)C2 | 54.4% | 50.7% | 2 µM | 3.3 µM | tde | 9% | 11% |  |  |  |  | 
CC1(C)Cc2c(-c3ccccc3)c(-c3ccc(Cl)cc3)c(C(=O)COC(=O)c3ccc(Cl)cc3)n2C1 | 24.6% | 29.7% | 3.9 µM | > 50 µM |  |  |  |  |  |  |  | 
CC1(C)Cc2c(-c3ccccc3)c(-c3ccc(Cl)cc3)c(C(=O)COC(=O)Cc3ccccc3)n2C1 | 26.3% | 35.8% | 4.7 µM | > 50 µM |  |  |  |  |  |  |  | 
CCC(=O)OCC(=O)c1c(-c2ccc(Cl)cc2)c(-c2ccccc2)c2n1CC(C)(C)C2 | 3.5% | 12.3% | 1.7 µM | 3.1 µM | tde | 9% | 11% |  |  |  |  | 
COc1ccc(C(=O)OCC(=O)c2c(-c3ccc(Cl)cc3)c(-c3ccccc3)c3n2CC(C)(C)C3)cc1 | 15.8% | 10.1% | 11.9 µM | > 50 µM |  |  |  |  |  |  |  | 
CC1(C)Cc2c(-c3ccccc3)c(-c3ccc(Cl)cc3)c(C(=O)COC(=O)c3ccccc3O)n2C1 | 31.6% | 14.5% | 8.2 µM | > 50 µM |  |  |  |  |  |  |  | 
Cc1ccccc1C(=O)OCC(=O)c1c(-c2ccc(Cl)cc2)c(-c2ccccc2)c2n1CC(C)(C)C2 | 12.3% | 34.1% | 6.2 µM | 12.9 µM |  |  |  |  |  |  |  | 
CC1(C)Cc2c(-c3ccccc3)c(-c3ccc(Cl)cc3)c(CC(=O)O)n2C1 [LICOFELONE] | 43.9% | 52.2% | 5.5 µM | 36.7 µM |  |  |  | 33.3% | 77.2% | 49.2% | Dose-dependent effect | 74.6%
CC1(C)Cc2c(-c3ccccc3)c(-c3ccc(Cl)cc3)c(C(=O)CCl)n2C1 | 28.1% | 24.6% | 5.8 µM | 35.4 µM |  | 9% | 11% |  |  |  |  | 
Cc1ccc(C(=O)OCC(=O)c2c(-c3ccc(Cl)cc3)c(-c3ccccc3)c3n2CC(C)(C)C3)cc1 | 22.8% | 21% | > 50 µM | > 50 µM |  |  |  |  |  |  |  | 
COc1ccccc1C(=O)OCC(=O)c1c(-c2ccc(Cl)cc2)c(-c2ccccc2)c2n1CC(C)(C)C2 | 31.6% | 18.1% | 4.5 µM | > 50 µM |  |  |  |  |  |  |  | 
CC(=O)OCC(=O)c1c(-c2ccc(Cl)cc2)c(-c2ccccc2)c2n1CC(C)(C)C2 | 19.3% | 37% | 2.5 µM | 4.4 µM |  | 9% | 11% |  |  |  |  | 
CCC(=O)c1c(-c2ccc(Cl)cc2)c(-c2ccccc2)c2n1CC(C)(C)C2 | 24.6% | 22.5% | 8.7 µM | 19.2 µM |  | 9% | 11% |  |  |  |  | 
Cc1ccc(-c2cc(C(F)(F)F)nn2-c2ccc(S(N)(=O)=O)cc2)cc1 [CELECOXIB] | 46.3% | 47.9% |  |  |  |  |  |  |  |  |  | 
CC1(C)Cc2c(-c3ccccc3)c(-c3ccc(Cl)cc3)c(C(=O)COC=O)n2C1 | 19.3% | 20.3% | 1.5 µM | 1.8 µM | tde | 9% | 11% |  |  |  |  | 
CC1(C)Cc2c(-c3ccccc3)c(-c3ccc(Cl)cc3)c(C(=O)COC(=O)c3cccc(Cl)c3)n2C1 | 3.5% | 1.4% | 5.2 µM | > 50 µM |  |  |  |  |  |  |  | 
O=c1[nH]cc(F)c(=O)[nH]1 [FLUOROURACIL] |  |  | 4.7 µM | 9.6 µM |  |  |  |  |  |  |  | 
CC(C)Cc1ccc(C(C)C(=O)O)cc1 (stereo unspecified) [IBUPROFEN] | 51.2% | 54.3% |  |  |  |  |  |  |  |  |  | 
CC1(C)Cc2c(-c3ccccc3)c(-c3ccc(Cl)cc3)cn2C1 |  |  | 5.6 µM | 19.7 µM |  |  |  |  |  |  |  | 
Cc1cc(C(=O)OCC(=O)c2c(-c3ccc(Cl)cc3)c(-c3ccccc3)c3n2CC(C)(C)C3)cc([N+](=O)[O-])c1 | 7% | 26.8% |  |  |  |  |  |  |  |  |  | 
Cc1cccc(C(=O)OCC(=O)c2c(-c3ccc(Cl)cc3)c(-c3ccccc3)c3n2CC(C)(C)C3)c1 | 17.5% | 50.7% | 3.8 µM | > 50 µM |  |  |  |  |  |  |  | 
CC1(C)Cc2c(-c3ccccc3)c(-c3ccc(Cl)cc3)c(C(=O)COC(=O)c3ccc([N+](=O)[O-])cc3)n2C1 | 1.8% | 6.5% | 4.8 µM | 7.3 µM |  |  |  |  |  |  |  | 
CCCCCC(=O)c1c(-c2ccc(Cl)cc2)c(-c2ccccc2)c2n1CC(C)(C)C2 | 14% | 37% | 5.4 µM | 31.3 µM |  | 9% | 11% |  |  |  |  | 
CC1(C)Cc2c(-c3ccccc3)c(-c3ccc(Cl)cc3)c(C(=O)COC(=O)c3ccc(Cl)cc3Cl)n2C1 | 43.9% | 8% | 6.7 µM | > 50 µM |  |  |  |  |  |  |  | 
CC1(C)Cc2c(-c3ccccc3)c(-c3ccc(Cl)cc3)c(C(=O)COC(=O)Cc3ccc(Cl)cc3)n2C1 | 35.1% | 37% | 7.1 µM | > 50 µM |  |  |  |  |  |  |  | 
